# Test results: PubChem BioAssay
# Active and inactive are the calls of the source.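 Rule for the calls, unless noted: active = mean duplicate potentiation above the buffer control mean plus 5 SD of buffer wells; inactive = the rest.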
# Target: Potassium voltage-gated channel subfamily KQT member 1 (Homo sapiens) (UniProt P51787)
# Experiment: enhancement of KCNQ1 channel thallium flux – FluxOR thallium flux, CHO cells, duplicates, confirmation (AID 493007;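 active = potentiation averaged over duplicate wells exceeding buffer-only control mean by more than 3 SD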;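 for outcome: cells depolarized by a potassium plus thallium sulfate stimulus after compound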)
# Conditions: KCNQ1 cell line, FluxOR thallium flux fluorescence, at 10 µM; active compounds read high, % of reference activator effect, buffer zero
# Procedure, shortened: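 Test system – KCNQ1-expressing CHO cell line · Incubation – FluxOR dye loading 90 min, compound exposure 20 min, room temperature · Detection – FluxOR Tl+ flux fluorescence, 10 s baseline plus 110 s recording · Controls – buffer-only wells as 0% and R-L3 activator as 100%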
# Chain of Potassium voltage-gated channel subfamily KQT member 1 (Homo sapiens) (P51787 whole entry, looked up): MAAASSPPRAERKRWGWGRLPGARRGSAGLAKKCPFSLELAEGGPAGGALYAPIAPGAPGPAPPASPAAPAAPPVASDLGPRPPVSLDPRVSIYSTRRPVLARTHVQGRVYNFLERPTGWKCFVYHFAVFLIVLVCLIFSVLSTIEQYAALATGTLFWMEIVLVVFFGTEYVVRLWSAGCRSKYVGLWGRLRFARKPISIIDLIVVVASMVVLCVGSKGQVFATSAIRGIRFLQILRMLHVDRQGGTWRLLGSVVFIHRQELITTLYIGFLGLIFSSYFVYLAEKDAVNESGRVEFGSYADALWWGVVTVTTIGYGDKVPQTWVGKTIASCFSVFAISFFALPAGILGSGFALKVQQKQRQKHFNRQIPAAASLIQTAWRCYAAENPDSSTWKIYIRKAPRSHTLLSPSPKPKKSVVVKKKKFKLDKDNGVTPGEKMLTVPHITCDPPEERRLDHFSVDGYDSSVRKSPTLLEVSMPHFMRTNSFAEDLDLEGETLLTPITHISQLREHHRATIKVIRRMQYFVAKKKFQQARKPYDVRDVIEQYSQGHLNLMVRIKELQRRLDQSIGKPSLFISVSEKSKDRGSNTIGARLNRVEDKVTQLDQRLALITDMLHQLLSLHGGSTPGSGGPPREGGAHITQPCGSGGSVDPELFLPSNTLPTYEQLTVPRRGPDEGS
Compound,potentiation,outcome
O=C(NC(=S)Nc1cccnc1)c1cc2ccccc2o1,35% (active),
O=C1CCC/C(=N\NC(=O)c2ccc(COc3cccc4cccnc34)cc2)C1,,inactive
Cc1ccccc1NC(=S)NNC(=O)c1csc2c1CCC(C)C2 (stereo not given),30% (active),
CN1CCN(c2ccc(S(=O)(=O)N3CCCCC3)cc2NC(=O)COc2cccc(Cl)c2)CC1,,inactive
CCCC(=O)n1nc(-c2ccc(C)cc2)nc1NCc1ccco1,80% (active),
COc1ccc(C(=O)CC(=O)C(=O)Nc2ccc(C)c(Cl)c2)cc1,26% (active),
O=C(NC(=S)Nc1ccc(N2CCCCC2)c(Cl)c1)c1cccs1,120% (active),
CCCn1c(SCC(=O)Nc2ccccc2C(=O)OC)nc2c1c(=O)n(C)c(=O)n2C,120% (active),
COc1ccc(CCN(C)C(=O)CSc2nnc(-c3ccco3)o2)cc1OC,,inactive
Cc1c(-c2nc(-c3ccncc3)no2)cccc1[N+](=O)[O-],20% (active),

# Target: Potassium voltage-gated channel subfamily KQT member 2 (Rattus norvegicus) (UniProt O88943)
# Sequence (O88943 whole entry, looked up): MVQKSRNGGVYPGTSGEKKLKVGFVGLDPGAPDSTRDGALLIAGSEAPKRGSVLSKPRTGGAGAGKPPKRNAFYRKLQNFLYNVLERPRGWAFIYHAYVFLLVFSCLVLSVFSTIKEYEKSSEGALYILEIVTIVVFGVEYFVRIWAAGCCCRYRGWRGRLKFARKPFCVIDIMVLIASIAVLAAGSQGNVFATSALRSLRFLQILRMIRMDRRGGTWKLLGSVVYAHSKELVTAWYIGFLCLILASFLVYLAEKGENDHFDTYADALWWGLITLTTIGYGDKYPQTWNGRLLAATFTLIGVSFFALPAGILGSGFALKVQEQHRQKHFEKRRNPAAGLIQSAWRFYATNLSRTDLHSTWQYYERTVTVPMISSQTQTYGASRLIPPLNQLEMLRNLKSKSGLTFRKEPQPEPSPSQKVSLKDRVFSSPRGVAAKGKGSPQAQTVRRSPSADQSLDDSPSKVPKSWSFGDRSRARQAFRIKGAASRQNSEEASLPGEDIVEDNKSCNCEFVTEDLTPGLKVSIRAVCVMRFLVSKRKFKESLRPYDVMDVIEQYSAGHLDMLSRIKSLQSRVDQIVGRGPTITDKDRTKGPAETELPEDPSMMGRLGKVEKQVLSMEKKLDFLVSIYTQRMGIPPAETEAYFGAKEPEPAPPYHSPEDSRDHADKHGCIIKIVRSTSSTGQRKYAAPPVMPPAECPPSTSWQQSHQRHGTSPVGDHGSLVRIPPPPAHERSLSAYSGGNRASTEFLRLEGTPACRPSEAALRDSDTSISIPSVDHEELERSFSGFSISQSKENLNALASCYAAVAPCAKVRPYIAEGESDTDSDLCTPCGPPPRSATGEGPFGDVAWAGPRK
# Experiment: KCNQ2 thallium flux enhancement – KCNQ2-CHO-K1 cells, selectivity assay for KCNQ1 potentiator project (AID 493009);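 note: assay conditions were tuned for KCNQ1 rather than KCNQ2 modulators; signal is max minus min fluorescence divided by baseline after thallium stimulus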
# Conditions: FluxOR thallium flux fluorescence, at 10 µM; active compounds read high, scaled: buffer 0, activator control 100
Compound,outcome,potentiation
COC(=O)c1c(NC(=O)CC2SC(N)=NC2=O)sc2c1CCC(C)C2 (stereo not given),inactive,
Cc1ccc2cc(/C=N/NC(=O)CN3CCCCC3)c(Cl)nc2c1,inactive,
Cc1cc(/C=C2\C(=N)N3N=C(C(C)C)SC3=NC2=O)c(C)n1Cc1ccccc1,inactive,
CSCC(C)N1CCC(n2nccc2NC(=O)CCOc2ccccc2)CC1 (stereo not given),inactive,
CCOc1cccc2sc(NC(=O)c3ccc(Br)s3)nc12,inactive,
CNCC/C=C1/c2ccccc2CSc2ccccc21,inactive,
CCCc1cc(=O)[nH]c(SCC(=O)Nc2ccc(Br)cc2Br)n1,inactive,
O=C(NC(=S)Nc1cccc(Cl)c1)c1cncc(Br)c1,inactive,
CCC(C)NC(=O)Cn1c(-c2ccccc2)cc(C(C)=O)c1C (stereo not given),inactive,
COc1cccc(-c2nc(=S)c3c(o2)CCCC3)c1,inactive,
CN(C)CCCN(C(=O)CCOc1ccccc1)c1nc2c(F)cccc2s1,inactive,
CCc1ccc(NC(=O)C(=O)NNC(=O)c2cccc(OC)c2)cc1,,339% (active)
CCNc1nc(NCC)nc(C(=O)OCCO)n1,inactive,
COc1ccccc1C(=O)NNC(=O)C(=O)Nc1ccc(C)c(Cl)c1,,512% (active)
Cc1cc(Cl)ccc1OCC(=O)N/N=C1\CC2C=CCC12 (stereo not given),inactive,
Nc1ccc(C2(c3ccc(N)cc3)OC(=O)c3ccccc32)cc1,inactive,
O=C(NC(=S)N1CCN(Cc2ccc3c(c2)OCO3)CC1)c1ccc(Cl)cc1,,298% (active)
O=C1C(=O)N(CCCc2ccccc2)c2ccccc21,inactive,

Compound,outcome,potentiation
Cc1ccc(NC(=O)Nc2ccc3c(c2)CCC3)cc1,inactive,
O=C(Nc1nnc(-c2ccc3c(c2)CCCC3)o1)c1ccc(Cl)cc1Cl,,442% (active)
COc1ccc(-c2csc(N(CCCN(C)C)C(=O)c3ccccc3C)n2)cc1,inactive,
Cc1cccc(OCc2n[nH]c(=S)n2C2CCCCC2)c1,inactive,
Nc1nc(N)c2sc3nc4c(cc3c2n1)CCC4,inactive,
Cc1cc(C=NCCO)c(C)n1-c1cc(Cl)ccc1Cl,inactive,
Cc1cc(C(=O)CSc2nnc(N)s2)c(C)n1C1CC1,inactive,
O=C(COc1ccccc1Cl)NC(=S)N1CCc2ccccc21,inactive,
Cc1ccc2cccnc2c1NC(=S)NC(=O)c1ccccc1,inactive,
CCC1Oc2ccc(C)cc2N(CC(=O)N(Cc2ccc(C)o2)C2CC(C)(C)NC(C)(C)C2)C1=O (stereo not given),,166% (active)
COc1ccccc1C(=O)NNC(=O)C(=O)NC(C)C,inactive,
COc1cccc(NC(=S)N/N=C2/CCCCc3ccccc32)c1,inactive,
O=C(NC(=S)Nc1cccnc1)c1cc2ccccc2o1,,182% (active)
O=C1CCC/C(=N\NC(=O)c2ccc(COc3cccc4cccnc34)cc2)C1,inactive,
Cc1ccccc1NC(=S)NNC(=O)c1csc2c1CCC(C)C2 (stereo not given),,200% (active)
CN1CCN(c2ccc(S(=O)(=O)N3CCCCC3)cc2NC(=O)COc2cccc(Cl)c2)CC1,inactive,
CCCC(=O)n1nc(-c2ccc(C)cc2)nc1NCc1ccco1,,148% (active)
